Test results: ChEMBL document CHEMBL3763072, “Structure activity relationship studies on chemically non-reactive glycine sulfonamide inhibitors of diacylglycerol lipase” (Bioorg Med Chem, 2016)
One block for each compound: values may come before it. Active and inactive are the calls of the source. The rule behind the calls is not given here.

How the values were obtained:
[1] = target: T1, Diacylglycerol lipase-alpha (Homo sapiens, UniProt Q9Y4D2); test: Inhibition of full length human C-terminal HA-tagged DAGLalpha expressed in HEK293 cell membrane using DAG as substrate incubated for 20 mins by LC-MS analysis; assay type: cell-based
T1 sequence (Q9Y4D2 whole entry): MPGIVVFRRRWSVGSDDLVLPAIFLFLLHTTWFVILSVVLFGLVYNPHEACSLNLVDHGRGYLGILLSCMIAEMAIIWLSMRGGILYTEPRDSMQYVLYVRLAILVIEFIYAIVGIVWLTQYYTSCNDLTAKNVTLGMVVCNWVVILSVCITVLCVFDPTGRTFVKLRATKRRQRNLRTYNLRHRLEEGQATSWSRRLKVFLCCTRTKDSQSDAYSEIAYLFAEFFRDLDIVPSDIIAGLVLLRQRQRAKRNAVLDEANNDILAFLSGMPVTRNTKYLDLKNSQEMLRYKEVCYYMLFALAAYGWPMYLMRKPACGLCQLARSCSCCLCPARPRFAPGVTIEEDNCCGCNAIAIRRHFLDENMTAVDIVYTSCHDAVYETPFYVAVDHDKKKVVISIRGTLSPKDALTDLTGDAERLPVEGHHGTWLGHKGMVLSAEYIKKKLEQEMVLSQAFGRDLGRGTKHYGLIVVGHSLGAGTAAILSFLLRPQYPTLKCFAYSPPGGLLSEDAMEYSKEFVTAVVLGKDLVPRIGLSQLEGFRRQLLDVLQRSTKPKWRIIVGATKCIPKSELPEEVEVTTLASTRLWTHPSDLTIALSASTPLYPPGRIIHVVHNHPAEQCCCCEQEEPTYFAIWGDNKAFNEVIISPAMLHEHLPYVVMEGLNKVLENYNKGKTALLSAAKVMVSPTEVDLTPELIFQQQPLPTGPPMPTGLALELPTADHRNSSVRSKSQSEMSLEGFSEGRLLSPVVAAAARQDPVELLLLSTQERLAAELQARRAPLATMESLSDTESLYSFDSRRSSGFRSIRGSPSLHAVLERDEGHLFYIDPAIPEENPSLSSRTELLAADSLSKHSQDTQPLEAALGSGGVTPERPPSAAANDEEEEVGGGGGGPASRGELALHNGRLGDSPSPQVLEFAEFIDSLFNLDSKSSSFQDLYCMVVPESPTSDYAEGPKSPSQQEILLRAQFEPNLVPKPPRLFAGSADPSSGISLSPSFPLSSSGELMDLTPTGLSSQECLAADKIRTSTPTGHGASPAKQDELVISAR
Procedure, shortened: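 Cell-free DAGL-α enzyme assay run at pH 6.5. IC50 values are reported, with replicate counts (n) given per value.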

[2] = Dissociation constant, pKa of compound at pH 2 to […] by spectrophotometric titration method; assay type: physicochemical
physchem = details: octanol/phosphate buffer, pH 7.4
[3] = Metabolic stability in mouse liver microsomes assessed as residual compound at 3 uM preincubated for 2 mins followed by NADPH addition measured after 10 mins by LC-MS analysis; assay type: ADME; details: read-out: Stability
[4] = Metabolic stability in human liver microsomes assessed as residual compound at 3 uM preincubated for 2 mins followed by NADPH addition measured after 10 mins by LC-MS analysis; assay type: ADME; details: read-out: Stability
[5] = Cmax in mouse at 10 mg/kg, po; assay type: ADME, organism-based; design: dose 10 mg/kg, route oral; details: in vivo
[6] = target: T2, Pancreatic triacylglycerol lipase (Sus scrofa) (UniProt P00591); test: Inhibition of porcine pancreatic lipase at 30 uM
T2 sequence (whole entry): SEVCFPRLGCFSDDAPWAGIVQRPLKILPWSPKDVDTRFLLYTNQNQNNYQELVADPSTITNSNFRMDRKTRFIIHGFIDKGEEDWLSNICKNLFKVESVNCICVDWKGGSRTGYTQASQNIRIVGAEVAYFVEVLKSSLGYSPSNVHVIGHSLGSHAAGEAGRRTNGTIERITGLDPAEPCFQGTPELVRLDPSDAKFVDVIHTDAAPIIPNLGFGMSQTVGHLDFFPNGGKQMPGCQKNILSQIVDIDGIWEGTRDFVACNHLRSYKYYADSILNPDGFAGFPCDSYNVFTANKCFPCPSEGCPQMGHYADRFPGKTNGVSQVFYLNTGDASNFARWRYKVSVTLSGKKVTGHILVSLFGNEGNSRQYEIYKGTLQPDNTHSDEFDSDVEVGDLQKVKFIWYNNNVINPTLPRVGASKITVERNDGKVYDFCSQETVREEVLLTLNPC

[7] = Oral bioavailability in mouse at 10 mg/kg; assay type: ADME, organism-based; details: in vivo
[8] = Half life in mouse at 10 mg/kg, po; assay type: ADME, organism-based; details: in vivo
[9] = Tmax in mouse at 10 mg/kg, ip; assay type: ADME, organism-based; details: in vivo
[10] = Half life in mouse at 1 mg/kg, iv; assay type: ADME, organism-based; details: in vivo
[11] = Tmax in mouse at 10 mg/kg, po; assay type: ADME, organism-based; details: in vivo
[12] = target: T3, Nuclear receptor subfamily 1 group I member 2 (Homo sapiens, UniProt O75469); test: Transactivation of human PXR expressed in human HepG2 cells after […] by luciferase reporter gene assay; assay type: ADME, cell-based
T3 sequence (O75469 whole entry): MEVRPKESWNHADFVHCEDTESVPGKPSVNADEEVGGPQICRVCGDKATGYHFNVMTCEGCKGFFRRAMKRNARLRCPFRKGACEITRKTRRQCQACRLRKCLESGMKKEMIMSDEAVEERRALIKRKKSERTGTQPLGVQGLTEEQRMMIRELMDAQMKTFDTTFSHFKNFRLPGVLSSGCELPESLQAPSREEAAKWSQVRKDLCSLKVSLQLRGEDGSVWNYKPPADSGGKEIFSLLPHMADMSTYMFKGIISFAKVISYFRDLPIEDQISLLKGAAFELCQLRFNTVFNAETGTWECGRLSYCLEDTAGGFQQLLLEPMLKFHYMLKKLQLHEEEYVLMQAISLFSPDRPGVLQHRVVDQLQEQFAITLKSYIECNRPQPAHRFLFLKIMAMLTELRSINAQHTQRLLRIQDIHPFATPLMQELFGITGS

[13] = target: T4, Diacylglycerol lipase-beta (Homo sapiens, UniProt Q8NCG7); test: Inhibition of DAGLbeta (unknown origin)
T4 sequence (Q8NCG7 whole entry): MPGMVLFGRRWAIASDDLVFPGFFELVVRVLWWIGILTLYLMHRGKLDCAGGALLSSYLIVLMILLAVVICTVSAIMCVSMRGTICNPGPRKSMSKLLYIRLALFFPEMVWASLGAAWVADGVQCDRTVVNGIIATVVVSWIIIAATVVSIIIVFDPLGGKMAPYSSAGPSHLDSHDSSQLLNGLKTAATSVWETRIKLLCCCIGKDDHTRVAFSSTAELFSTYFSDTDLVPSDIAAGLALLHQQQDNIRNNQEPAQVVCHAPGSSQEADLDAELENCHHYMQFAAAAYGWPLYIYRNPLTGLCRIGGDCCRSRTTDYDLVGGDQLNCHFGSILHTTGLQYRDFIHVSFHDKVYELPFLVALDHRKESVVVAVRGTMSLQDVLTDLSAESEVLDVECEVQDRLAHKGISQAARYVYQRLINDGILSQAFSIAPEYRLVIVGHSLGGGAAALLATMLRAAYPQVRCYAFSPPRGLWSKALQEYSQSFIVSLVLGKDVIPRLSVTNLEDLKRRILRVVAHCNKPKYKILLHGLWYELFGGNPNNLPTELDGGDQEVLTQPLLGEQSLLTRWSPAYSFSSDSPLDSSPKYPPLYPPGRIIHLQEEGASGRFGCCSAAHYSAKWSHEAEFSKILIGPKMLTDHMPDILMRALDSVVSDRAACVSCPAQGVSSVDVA

[14] = Half life in mouse at 10 mg/kg, ip; assay type: ADME, organism-based; details: in vivo
[15] = Cmax in mouse at 1 mg/kg, iv; assay type: ADME, organism-based; design: dose 1 mg/kg, route intravenous; details: in vivo
[16] = Metabolic stability in rat liver microsomes assessed as residual compound at 3 uM preincubated for 2 mins followed by NADPH addition measured after 10 mins by LC-MS analysis; assay type: ADME; details: read-out: Stability
Mus musculus [17] = test: AUC(infinity) in mouse at 1 mg/kg, iv; assay type: ADME, organism-based; design: dose 1 mg/kg, route intravenous, time infinity; details: in vivo
Mus musculus [18] = test: AUC(infinity) in mouse at 10 mg/kg, ip; assay type: ADME, organism-based; design: dose 10 mg/kg, time infinity, route intraperitoneal; details: in vivo
[19] = Clearance in mouse at 1 mg/kg, iv; assay type: ADME, organism-based; details: in vivo
Mus musculus [20] = test: Bioavailability in mouse at 10 mg/kg, ip; assay type: ADME, organism-based; details: in vivo
[21] = target: T5, Monoglyceride lipase (Homo sapiens) (UniProt Q99685); test: Inhibition of MAGL (unknown origin) at 30 uM
T5 sequence (whole entry): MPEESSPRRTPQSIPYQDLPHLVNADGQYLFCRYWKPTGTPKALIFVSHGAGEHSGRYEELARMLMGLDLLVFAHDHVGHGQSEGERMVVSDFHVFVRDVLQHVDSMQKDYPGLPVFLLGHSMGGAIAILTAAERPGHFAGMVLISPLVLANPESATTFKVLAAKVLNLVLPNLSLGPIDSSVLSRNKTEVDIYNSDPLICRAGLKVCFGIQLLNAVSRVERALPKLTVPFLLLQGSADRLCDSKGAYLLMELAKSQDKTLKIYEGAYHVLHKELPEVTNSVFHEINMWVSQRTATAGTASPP

[22] = Cmax in mouse at 10 mg/kg, ip; assay type: ADME, organism-based; design: dose 10 mg/kg, route intraperitoneal; details: in vivo
[23] = Volume of distribution at steady state in mouse at 1 mg/kg, iv; assay type: ADME, organism-based; details: in vivo, read-out: Vdss
[24] = AUC(infinity) in mouse at 10 mg/kg, po; assay type: ADME, organism-based; design: dose 10 mg/kg, route oral, time infinity; details: in vivo
Mus musculus [25] = test: In vivo inhibition of DAGLalpha in ip dosed mouse assessed as reduction in 2-AG level in liver; assay type: functional, organism-based
[26] = target: T1, Diacylglycerol lipase-alpha; test: Inhibition of full length human C-terminal HA-tagged DAGLalpha expressed in HEK293 cells using DAG as substrate assessed as reduction in intracellular 2-AG level incubated for 20 mins by LC-MS analysis; assay type: cell-based

SMILES: O=C(O)CN(C1(c2cccc(-c3cc(Cl)cc(Cl)c3)c2)CCC1)S(=O)(=O)c1ccccc1Cl
- IC50 [1]: 0.51 µM

SMILES: C[C@@H](c1ccc(-c2ccc(Cl)cc2Cl)cc1)N(CC(=O)O)S(=O)(=O)c1ccc(OC(F)F)cc1
- IC50 [1]: 0.018 µM

SMILES: O=C(O)CN(c1cccc(-c2cccc(Cl)c2Cl)c1)S(=O)(=O)c1ccc(OC(F)F)cc1
- IC50 [13]: 0.04 µM
- inhibition [21]: inactive
- inhibition (Mus musculus [25]): Active
- IC50 [1]: 0.0024 µM
- IC50 [26]: 0.0143 µM

Continued, values first:

- pKa [2]: 2
- logD (physchem): 0.5
- IC50 [1]: 13.5 µM
SMILES: CC1(C)CCc2cc(S(=O)(=O)N(CC(=O)O)Cc3cccc4cccnc34)ccc2O1

- remaining at 10 min, 3 µM [3]: 77%
- remaining at 10 min, 3 µM [4]: 79%
- Cmax [5]: 941 nM
- inhibition [6]: inactive
- bioavailability [7]: 88%
- half-life [8]: 59.4 min
- Tmax [9]: 37.8 min
- half-life [10]: 34.8 min
- Tmax [11]: 30 min
- Activity [12]: 140%
- IC50 [13]: 0.04 µM
- half-life [14]: 79.8 min
- Cmax [15]: 274 nM
- remaining at 10 min, 3 µM [16]: 70%
- AUC (Mus musculus [17]): 0.173 µM·h
- AUC (Mus musculus [18]): 5.784 µM·h
- clearance [19]: 169 mL/min/kg
- F (Mus musculus [20]): 100%
- inhibition [21]: inactive
- Cmax [22]: 2860 nM
- Vd [23]: 7.42 L/kg
- AUC(0-inf) [24]: 1.52 µM·h
SMILES: CC1(C)CCc2cc(S(=O)(=O)N(CC(=O)O)C3(c4cccc(-c5cc(Cl)cc(Cl)c5)c4)CCC3)ccc2O1

- IC50 [1]: 0.03 µM
SMILES: O=C(O)CN(Cc1ccc(-c2ccc(Cl)cc2Cl)cc1)S(=O)(=O)c1ccc(OC(F)F)cc1
